Common to all, as to type: functional, cell-based
One assay concerns MGC-803. Description: Antiproliferative activity against human MGC803 cells assessed as decrease in cell viability after 48 hrs by MTT assay. The conditions noted are these: MGC-803, 48 h. In outline: (§1)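 Cells in exponential growth seeded at 3000 per well and allowed 24 h. Medium then replaced with fresh medium holding a range of compound concentrations, followed by 48 h incubation. Viability read by MTT at 570 nm. IC50 is the concentration giving 50% inhibition of proliferation, reported as mean ± SD of three independent experiments.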
(Formazan colour is commonly taken as a measure of viable cells.)

A further assay relates to MKN-45. Description: Antiproliferative activity against human MKN45 cells assessed as decrease in cell viability after 48 hrs by MTT assay. The conditions noted are these: MKN-45, 48 h. The gist of the method: as §1
The next assay deals with ECa-109 cell line. Description: Antiproliferative activity against human EC109 cells assessed as decrease in cell viability after 48 hrs by MTT assay. The conditions noted are these: ECa-109, 48 h. The gist of the method:
as §1

The test system of another assay is NCI-H1650. The assay can be described thus: Antiproliferative activity against human NCI-H1650 cells assessed as decrease in cell viability after 48 hrs by MTT assay. The conditions noted are these: NCI-H1650, 48 h. In outline: as §1

The pIC50 is −log10 of the IC50, conventionally taken in molar units.

pIC50: −log10 of the molar value.

With `CCCSc1nc(Nc2ccccc2)c2ncc(=O)n(Cc3ccccc3)c2n1`, the pIC50 in the assay on MGC-803 was 4.44; in the assay with MKN-45, 4.41; with ECa-109 cell line, 4.72; in the assay on NCI-H1650, less than 4.19.
Regarding `CCCSc1nc(N2CCN(C)CC2)c2ncc(=O)n(CC3CCCCC3)c2n1`, the pIC50 in the assay with MGC-803 was 4.27; in the assay on MKN-45, 4.75; in the assay on ECa-109 cell line, less than 4.19; with NCI-H1650 it was 4.29.
For `CCCSc1nc(N2CCN(C)CC2)c2ncc(=O)n(CCCc3ccccc3)c2n1` the same measures were 4.86, 5.00, 4.74 and less than 4.19.
`CCCSc1nc(N2CCOCC2)c2ncc(=O)n(Cc3ccccc3)c2n1`: the pIC50 in the assay on MGC-803 is 4.30; with MKN-45, less than 4.19; in the assay with ECa-109 cell line, less than 4.19; in the assay with NCI-H1650, less than 4.19.
On to `CCCSc1nc(N2CCN(Cc3ccccc3)CC2)c2ncc(=O)n(Cc3ccccc3)c2n1`, for which the pIC50 in the assay on MGC-803 is 4.73; in the assay with MKN-45, 4.81; in the assay with ECa-109 cell line, less than 4.19; in the assay with NCI-H1650 it was less than 4.19.
Consider `CCCSc1nc(NC2CC2)c2ncc(=O)n(Cc3ccccc3)c2n1`, for which the pIC50 in the assay with MGC-803 is 4.36; in the assay on MKN-45, 4.63; in the assay with ECa-109 cell line, 4.53; in the assay on NCI-H1650, less than 4.19.
Regarding `CCCSc1nc(N2CCN(C)CC2)c2ncc(=O)n(CC(C)C)c2n1`, the pIC50 in the assay with MGC-803 is 4.77; with MKN-45, 4.77; with ECa-109 cell line it was 4.43; in the assay with NCI-H1650, 4.34.
Regarding `CCCNc1nc(SCCC)nc2c1ncc(=O)n2Cc1ccccc1`, the pIC50 in the assay with MGC-803 was less than 4.19; in the assay with MKN-45, 4.41; in the assay on ECa-109 cell line it was less than 4.19; in the assay on NCI-H1650 it was less than 4.19.
Take `CCCSc1nc(Nc2cc(OC)c(OC)c(OC)c2)c2ncc(=O)n(Cc3ccccc3)c2n1`: the pIC50 in the assay on MGC-803 was 4.82; in the assay with MKN-45, 4.85; with ECa-109 cell line it was 4.41; in the assay on NCI-H1650 it was 4.43.

Values taken from ChEMBL document CHEMBL4251558, “Synthesis and preliminary antiproliferative activity of new pteridin-7(8H)-one derivatives” (Eur J Med Chem, 2018).
